Compound activity: PubChem, several laboratories
NR2E3 ag-1 – NR2E3 agonists in two-hybrid cells, primary screen, cell-based, luminescence, CHO-S, Gal4-NCOR/VP16-NR2E3. inhibition of corepressor binding, % at 3.98 µM. Photoreceptor-specific nuclear receptor (Homo sapiens), Q9Y5X4. hit rate 0.35% among 360,000. luciferase;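 active = inhibition above the mean of all tested compounds plus 3 SD, cut at about 70% in these data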;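 note: higher means lower luciferase signal from less NR2E3 corepressor binding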
Target sequence (Q9Y5X4 whole entry, looked up, the tested form may be a part): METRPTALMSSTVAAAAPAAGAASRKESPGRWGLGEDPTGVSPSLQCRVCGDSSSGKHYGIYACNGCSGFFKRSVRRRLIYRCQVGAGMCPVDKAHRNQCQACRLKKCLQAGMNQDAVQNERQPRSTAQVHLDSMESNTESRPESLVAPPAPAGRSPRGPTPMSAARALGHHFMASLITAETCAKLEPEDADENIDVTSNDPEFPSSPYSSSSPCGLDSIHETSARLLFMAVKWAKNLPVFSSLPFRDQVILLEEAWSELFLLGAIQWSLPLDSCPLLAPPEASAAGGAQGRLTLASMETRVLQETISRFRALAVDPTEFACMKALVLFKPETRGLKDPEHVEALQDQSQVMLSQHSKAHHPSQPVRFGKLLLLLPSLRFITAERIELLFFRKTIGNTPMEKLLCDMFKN
SKN-1 block – suppressors of acrylamide-induced Pgst-4::GFP reporter in worms, primary screen, SKN-1 inhibitor project, whole organism, uHTS, GFP/RFP fluorescence ratio, strain VP596. C. elegans VP596 Pgst-4::GFP/RFP ratio, 24 h. hit rate 0.49% among 360,000. inhibition, % at 21.8 µM;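 active = interference check ratio from 0.5 to 1.5 plus GFP to RFP signal ratio inhibition reaching or exceeding a fixed threshold, cut at about 30% in these data, passing the limit was not always enough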
PG9 Ab binder – binders of HIV-1 gp120 antibody PG9, primary screen, biochemical, TR-FRET. HIV-1 gp120 / PG9 antibody interaction. TR-FRET gp120-PG9 antibody binding. inhibition, % at 6.7 µM. hit rate 0.43% among 360,000. AID 624416, 2012; in the data active = inhibition above about 8.5%
NR2E3 ag-2 – inhibitors of NR2E3-RetCOR corepressor binding, primary screen, NR2E3 agonist project, biochemical, TR-FRET, GST-NR2E3, biotin-RetCOR. Photoreceptor-specific nuclear receptor (Homo sapiens), Q9Y5X4. 1536-well. inhibition of corepressor binding, % at 4.78 µM. hit rate 0.12% among 320,000. AID 2300, 2010;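 active = percent inhibition above the cutoff of mean plus 3 SD of all tested compounds, set per screening campaign, cut at about 20% in these data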
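Material: NR2E3–RetCOR corepressor complex / Amount: 1.35 nM GST-NR2E3 / Medium: Tris pH 7.5 / Compound: single nominal compound dose of 4.8 µM / Incubation: 5 h at 4 °C / Technique: TR-FRET, Eu(K)-anti-GST donor, streptavidin-D2 acceptor, ex 340, em 617/671 nm / Read-out basis: percent loss of FRET ratio relative to control wells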
NR1D1 modulator – modulators of Rev-erb alpha DNA binding, primary screen, biochemical, FITC-DNA, fluorescence polarization, uHTS; Nuclear receptor subfamily 1 group D member 1 (Homo sapiens), P20393; Rev-erbα–FITC-DNA binding, 90 min; activity, % at 10 µM; hit rate 0.79% among 370,000; AID 1259318, 2017;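 active = activity above about 14%, limit read from the data; passing the limit was not always enough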
MT1-MMP act inh – blockers of MT1-MMP proenzyme processing, primary screen, HT1080 RFP-PRO-GFP cells, GFP/RFP fluorescence; GFP/RFP ratio fluorescence, overnight; percent of plate control window, DMSO zero; GFP/RFP ratio change, % at 20 µM; hit rate 0.061% among 360,000;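 active = GFP/RFP ratio change of at least 30% with cell ATP level not reduced by more than half and red fluorescence within 50% of control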
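Assay system – RFP-PRO-GFP reporter HT1080 cells · Compound dosing – single dose of 20 µM compound, 1% DMSO final · Incubation – overnight compound exposure at 37 °C · Measure – GFP/RFP fluorescence ratio · Benchmarks – DMSO wells and RFP-L50D-GFP cells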
NR2E3 ag confirm – NR2E3 agonist confirmation in cells, cell-based, luminescence, CHO-S two-hybrid. CHO-S mammalian two-hybrid NR2E3-NCOR, luciferase luminescence. hit rate 51% among 2,300. inhibition, % at 3.98 µM. shares compounds with NR2E3 ag-1;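 active = average inhibition above a cutoff equal to the mean inhibition of all tested compounds plus one SD, cut at about 70% in these data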
VP16 counter – GAL4-VP16 reporter modulators, confirmation, counter-screen for NR2E3 agonist project, cell-based, luminescence, CHO-S, high throughput; shares compounds with NR2E3 ag-1; CHO-S GAL4-VP16 luciferase reporter; inhibition, % at 3.98 µM; hit rate 29% among 2,300;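 active = mean inhibition above a cutoff equal to the average over all tested compounds plus one standard deviation, cut at about 70% in these data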;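 note: luciferase from a UAS reporter driven by GAL4-VP16 transactivation; higher means less reporter light so more repression of VP16 activity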
PG9 binder conf – binders of anti-gp120 antibody PG9, confirmation, biochemical, TR-FRET. inhibition, % at 6.7 µM. AID 651571, 2012. hit rate 90% among 1,500. shares compounds with PG9 Ab binder. TR-FRET PG9 antibody binding; in the data active = inhibition above about 9%
PGV04 Ab binding – binders of control antibody PGV04, counter-screen for PG9 antibody binder project, biochemical, TR-FRET, distinct HIV envelope site; shares compounds with PG9 Ab binder; AID 651604, 2012; TR-FRET PGV04 antibody-gp120 binding; hit rate 95% among 1,500; inhibition, % at 6.7 µM; in the data active = inhibition above about 9.5%
Rev-erbA confirm – modulators of Rev-erb alpha DNA binding, confirmation, biochemical, FITC-DNA, fluorescence polarization, single point; shares compounds with NR1D1 modulator; 90 min; activation, % at 25 µM; hit rate 61% among 3,000; AID 1259319, 2017;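 active = activation at or above a set limit, or at least 3 SD above the negative control mean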
RORg counter – modulation of RORgamma DNA binding, dose response, counter-screen for Rev-erb alpha modulator project, biochemical, fluorescence polarization, FITC-DNA; purified RORgamma protein-FITC-DNA binding; hit rate 8% among 910; AID 1259320, 2017; shares compounds with NR1D1 modulator; IC50, µM;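 active = Compounds whose fitted half-maximal concentration for disrupting protein-DNA binding is below 10 micromolar; the record names Rev-erb in its text, so the target is in doubt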
Each line names hits and unclear results; the compound was inactive in the other large screens (follow-up assays come after a bar, where shown). The list is not random: actives were taken first. Their share in the collection is about 1.9%.

COc1ccc(C(=O)Nc2nnc(Cc3cccs3)s2)cc1OC	PG9 Ab binder 33, NR1D1 modulator 46 | NR2E3 ag confirm inactive | VP16 counter inactive | PG9 binder conf 45 | PGV04 Ab binding 75 | Rev-erbA confirm 47 | RORg counter inactive
CCN1/C(=C/c2ccc3cccc(C)c3[n+]2CC)Sc2ccccc21	NR2E3 ag-1 86, SKN-1 block 49, NR1D1 modulator 48 | NR2E3 ag confirm 97 | VP16 counter 85 | Rev-erbA confirm 71 | RORg counter inactive
O=C(CSc1nnnn1-c1ccccc1)Nc1nsc(-c2ccc(Cl)cc2)n1	NR1D1 modulator 26 | NR2E3 ag confirm 98 | VP16 counter inactive | Rev-erbA confirm 43
COc1ccc(NS(=O)(=O)c2ccc(N3CCCC3=O)cc2)cn1	none
Cc1oc(-c2ccc3c(c2)OCCO3)cc1C(=O)O	none | NR2E3 ag confirm inactive | VP16 counter inactive
Cc1cc(C(=O)CSc2nc3ccccc3c(=O)n2C)c(C)n1Cc1ccc2c(c1)OCO2	NR1D1 modulator 42 | NR2E3 ag confirm 95 | VP16 counter 76 | Rev-erbA confirm inactive
CCCCCC(=O)NC1CCCCN(Cc2ccccc2C)C1=O (stereo not given)	none (no result: NR2E3 ag-1, SKN-1 block, PG9 Ab binder, NR2E3 ag-2, MT1-MMP act inh)
O=C1c2cccc3c(O)ccc(c23)C(=O)N1Cc1ccccc1	NR1D1 modulator 73 | NR2E3 ag confirm 82 | VP16 counter inactive | Rev-erbA confirm 73 | RORg counter inactive
C=CCNC(=S)Nc1sc2c(c1C(=O)OCC)CC(C(C)C)OC2 (stereo not given)	none
Cc1cc2cc(CNC(=O)Nc3cccc(Cl)c3)ccc2n1C	none
COc1cccc(NC(=O)CSc2nc3ncc(Br)cc3[nH]2)c1	PG9 Ab binder 22, NR1D1 modulator 104 | NR2E3 ag confirm 80 | VP16 counter inactive | PG9 binder conf inactive | PGV04 Ab binding 11 | Rev-erbA confirm 101 | RORg counter inactive
CCCCCC[n+]1ccccc1/C=C/c1ccc(N(C)C)cc1	NR2E3 ag-1 88, NR1D1 modulator 34 (no result: NR2E3 ag-2) | NR2E3 ag confirm 98 | VP16 counter 80 | Rev-erbA confirm 37 | RORg counter inactive
NC(=O)c1c(NC(=O)CSc2nc3c(c(C(F)(F)F)n2)CCc2ccccc2-3)sc2c1CCCC2	none (no result: PG9 Ab binder)
Cc1ccc(N=Cc2cc(Cc3ccccc3Cl)cc([N+](=O)[O-])c2O)c(O)c1	none (no result: PG9 Ab binder, NR1D1 modulator)
